TAAR1 antag: human TAAR1 antagonism | inhibition, % at 3 µM | CHO RD-HGA16 TAAR1, Fluo-8 calcium fluorescence, antagonist | AID 624466 | actives 1.5% (n = 360,000) | Q96RJ0;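 active = inhibition above a per-plate cutoff, the mean inhibition of test compounds on that plate plus 3 SD, cut at about 49% in these data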;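 note: 0% = DMSO plus EC80 beta-PEA response and 100% = DMSO alone without agonist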
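Test system: CHO RD-HGA16 cells bearing hTAAR1 | Reagent: β-PEA, EC80 | Compound dosing: 3 µM, single point | Schedule: Dye loading 75 min at 37 °C, then 30 min room temperature | Signal: Calcium fluorescence with Fluo-8 | Evaluation: Percent inhibition of PEA-evoked calcium signal, max/basal emission ratio | Control set: DMSO-only wells and EC80 β-PEA-stimulated wells | Repeats: Singlicate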
OX1R antag-1: OX1R (human) antagonism. O43613. OX1R-expressing cells, FRET antagonist read-out. actives 1.8% (n = 330,000). AID 485270. inhibition, % at 6.6 µM; in the data active = inhibition mostly above about 38%, no sharp cut-off; inactive = mostly below about 40%;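 note: 0% = agonist challenge alone and 100% = reference antagonist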
Target sequence (O43613 whole entry, looked up): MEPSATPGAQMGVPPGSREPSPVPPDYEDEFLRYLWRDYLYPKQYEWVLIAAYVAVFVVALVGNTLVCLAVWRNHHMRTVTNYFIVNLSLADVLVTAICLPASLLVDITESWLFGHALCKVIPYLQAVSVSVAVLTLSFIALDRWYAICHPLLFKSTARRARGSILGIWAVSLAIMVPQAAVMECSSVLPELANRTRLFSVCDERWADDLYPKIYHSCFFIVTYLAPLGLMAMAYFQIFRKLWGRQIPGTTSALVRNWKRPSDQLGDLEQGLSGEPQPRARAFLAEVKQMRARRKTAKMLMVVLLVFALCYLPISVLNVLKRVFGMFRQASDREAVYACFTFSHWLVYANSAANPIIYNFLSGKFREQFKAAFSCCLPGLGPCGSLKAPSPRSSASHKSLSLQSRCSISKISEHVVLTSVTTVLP
TAAR1 agonist: agonists of human TAAR1; CHO RD-HGA16 TAAR1, Fluo-8 calcium fluorescence; vehicle wells 0%, saturating PEA agonist 100%; activation, % at 3 µM; actives 0.99% (n = 360,000); AID 624467;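 active = activation above the mean activation of all test compounds in the run plus 3 SD, cut at about 38% in these data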
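Repeats: no replicates (n 1) | Material: CHO-derived RD-HGA16 cells with stable Gα16 and human TAAR1 | Technique: Kinetic Fluo-8 calcium fluorescence | Schedule: 17-24 h seeding, 75 min 37 °C dye, 30 min RT | Evaluation: % activation from peak over basal fluorescence ratio, DMSO-to-PEA scaled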
CHO parental Ca: signal in parental CHO cells, OX1R antagonist counter-screen; actives 0.63% (n = 330,000); parental CHO-K1, ATP-induced calcium, Fluo-8 fluorescence; inhibition, % at 5.6 µM;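 active = inhibition above that plate's mean sample inhibition plus 3 SD, cut at about 26% in these data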;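 note: 0% = ATP-challenged DMSO wells and 100% = DMSO wells without ATP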
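Material: parental CHO cells / Compound: single nominal dose of 5.6 µM per compound / Signal: Fluo-8 fluorescence / Replicates: singlicate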
GPR7 antagonist: human neuropeptides B/W receptor 1 antagonism | P48145 | actives 1.1% (n = 290,000) | GPR7-expressing cells, fluorescence antagonist assay | inhibition, % at 4.4 µM; in the data active = inhibition above about 16%, passing the limit was not always enough;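 note: cells stimulated with the agonist NPW; 0% = agonist with vehicle and 100% = vehicle without agonist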
OX1R antag-2: blocks the human orexin 1 receptor; inhibition, % at 5 µM; CHO/OX1R cells, Fluo-8 calcium fluorescence, orexin A; actives 0.43% (n = 330,000); AID 434989;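 active = inhibition above its plate's threshold, mean inhibition of all tested compounds on the plate plus 3 SD, cut at about 37% in these data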;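 note: 0% = orexin A challenge wells and 100% = SB-334867-A antagonist wells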
The depositor's hits bear a star; . = no result shown. A selection: hits, their analogues and other compounds. The true share with any hit is near 4.5%.

SMILES	TAAR1 antag	OX1R antag-1	TAAR1 agonist	CHO parental Ca	GPR7 antagonist	OX1R antag-2
COc1ccc2c(c1)C(=NN)c1cc(OC)ccc1-2	-13	55*	9	-14	-6	-4
c1ccc2c(c1)[nH]c1c(N3CCC4(CC3)OCCO4)ncnc12	.	66*	.	60*	5	37
CN(CCO)c1cc(N(C)CCO)c([N+](=O)[O-])cc1[N+](=O)[O-]	-17	17	3	6	-6	0
Cc1ccc(CN2CC(C(=O)N(CC(C)C)c3c(N)n(Cc4ccccc4)c(=O)[nH]c3=O)CC2=O)cc1 (centres undefined)	-33	.	0	.	.	.
CO[C@@H]1CN(C)C(=O)c2ccc(NS(=O)(=O)c3c(C)noc3C)cc2OC[C@@H](C)NC[C@@H]1C	-6	.	1	.	.	.
O=C(Nc1cc([N+](=O)[O-])ccc1N1CCCC1)c1ccco1	-6	65*	-1	-7	-10	-13
Cc1ccc(S(=O)(=O)N2CCCC2C(=O)Nc2nc3ccccc3s2)cc1 (centres undefined)	.	74*	.	-23	-14	1
COc1ccc(-c2cn(CCO)c(-c3ccc(Cl)nc3)n2)cc1	3	21	1	5	.	-17
CCN(CC(=O)Nc1ccc(NC(C)=O)cc1)C(=O)c1cc(-c2ccccc2Cl)nc2ccccc12	72*	.	39*	.	.	.
CC1=CC(C)(C)[N+](C)(C)c2ccccc21	30	13	2	0	-10	-24
COc1cccc(N2CCN(c3ccc(N4C(=O)CCC4=O)cc3[N+](=O)[O-])CC2)c1	-13	38	6	33*	-3	28
COc1cc(/C=C/C(=O)NC(C)CCc2ccccc2)cc(OC)c1OC (centres undefined)	-14	28	3	-22	-14	-9
CC(=O)Oc1ccccc1/C=C/c1ccc2ccccc2[n+]1C	-7	66*	4	-15	-3	-5
Cc1cc(/C=N/Nc2nc(N)ncc2[N+](=O)[O-])c(C)n1-c1cccc(C(F)(F)F)c1	.	23	.	-18	-4	-31
O=C1c2ccc([N+](=O)[O-])cc2C(=O)N1Cc1cccnc1	-20	77*	6	-2	-16	-18
Cc1ccc(S(=O)(=O)CCc2nnc(N)s2)cc1C	2	18	7	38*	-10	1
COc1cccc(C(=O)N[C@H](C(=O)N2CCC[C@H]2C(=O)NCc2ccccc2)C(C)C)c1	-13	.	0	.	.	.
O=C(Nc1ccc(Cl)c(Cl)c1)c1ccncc1	14	32	21	-1	10	-15
O=C(Nc1ccccc1Cl)C1CCCN(S(=O)(=O)c2ccc(F)cc2)C1 (centres undefined)	7	16	5	-17	11	-22
Nc1ccc(CC(N)c2csc(Nc3cc(Oc4ccccc4)ncn3)n2)cc1 (centres undefined)	9	.	20	.	.	.
COc1ccc(/C=N/NC(=O)c2ccc(NC(=O)c3cccc([N+](=O)[O-])c3)cc2)c(OC)c1	31	44	10	-11	0	-29
CCN(CC)S(=O)(=O)c1cc(NC(=O)CNc2cccc(S(=O)(=O)N3CCCC3)c2)ccc1C	.	34	.	45*	.	30
O=C(NCCn1cc(SCc2ccc(F)cc2)c2ccccc21)c1ccccc1F	.	29	.	71*	-10	9
COc1cc(OC)cc(C(=O)N[C@H](C(=O)Nc2ccc3c(c2)OCO3)C(C)C)c1	-20	21	1	-16	0	-34
NC(=O)c1ccsc1NC(=O)COC(=O)c1ccc(Cl)c(N)c1	53*	28	14	-21	.	-3
SMILES	TAAR1 antag	OX1R antag-1	TAAR1 agonist	CHO parental Ca	GPR7 antagonist	OX1R antag-2
COc1cc(/C=C/C(=O)OCC(=O)NNC(=O)c2cc(Cl)ccc2OC)ccc1O	20	3	1	-11	.	-17
CC1Cc2nc(SCC(=O)N3CCN(c4ccccc4)CC3)n(CCc3ccccc3)c(=O)c2S1 (centres undefined)	52*	14	1	-9	10	-22
c1ccc2nc3c(nc2c1)c1ccccc1n3CCN1CCOCC1	24	49*	5	-17	-15	-9
CC1(C(=O)Nc2ccc3[nH]ncc3c2)CCN1C(=O)Cc1ccc(-c2ccccc2)cc1 (centres undefined)	50*	.	18	.	.	.
COc1cc(/C=C(\C#N)c2nc3ccccc3s2)ccc1OCC(=O)Nc1ccccc1	.	12	.	46*	-6	43
C=CCN(CC=C)CCOc1ccc2ccccc2c1	-5	16	39*	-21	-4	-32
O=S1(=O)CCOC[C@H](CC2CCCCC2)N1Cc1ccccc1	3	27	12	-20	-6	-22
COc1ccc(S(=O)(=O)N2CCN(CC(=O)c3[nH]c(C)c(C(C)=O)c3C)CC2)cc1OC	8	7	4	-17	.	-32
O=C(CCc1ccccc1)Nc1cccc(NC(=O)CCc2ccccc2)c1	16	48*	19	-29	2	19
COc1ccccc1C(=O)NCCn1ccc2ccccc21	1	70*	9	-27	-1	-1
CC(=O)c1ccc(N2CCN(C(=S)Nc3ccc(Oc4ccccc4)cc3)CC2)cc1	44	52	5	45*	24*	52*
O=C(c1cc(COc2cccc(C(F)(F)F)c2)on1)N1CCC(Oc2cccnc2)CC1	33	6	6	39*	15	11
COc1ccc(CCNc2ncccc2C#N)cc1OC	2	23	-1	-7	7	-22
CN1/C(=C/C=C(C#N)C#N)C(C)(C)c2ccccc21	-22	5	-1	-1	-1	-4
COc1ccc(CCN2C(=O)C(Oc3ccccc3C)C2c2ccc3c(c2)OCO3)cc1OC (centres undefined)	55*	24	7	2	20	-25
Fc1ccc2cnc(-c3ccccc3)c(-c3cc(C(F)(F)F)cc(C(F)(F)F)c3)c2c1	-21	15	3	-42	.	-24
CC(OC(=O)c1ccc(F)c(S(=O)(=O)N2CCOCC2)c1)C(=O)NC1CCCC1 (centres undefined)	-31	.	1	.	.	.
COc1ccccc1CNC(=O)COC(=O)c1n[nH]c2ccccc12	20	24	5	-26	6	13
CCCN1CCc2c(sc(NC(=O)Cc3ccc(F)cc3)c2C(N)=O)C1	-21	31	3	-2	4	-9
CC(=O)Nc1c([N+](=O)[O-])cc(C)c(Cl)c1[N+](=O)[O-]	-13	23	9	-3	0	-10
COC(=O)[C@]12C[C@H](CC(=O)NCc3cccc(C(F)(F)F)c3)C(=O)N(Cc3ccccc3)C1=C[C@H](C1CCCC1)O[C@@H]2C	-17	.	0	.	.	.
Cc1ccc2c(c1)c(N=O)c(O)n2Cc1ccc(Cl)cc1	-22	6	2	36*	-5	-2
COC(=O)N1C[C@H](OCc2ccccc2)[C@H]2C[C@@H]1c1ccccc1O2	-20	.	-1	.	.	.
